These results are taken from ChEMBL document CHEMBL1122169, “Inhibition of rat hepatic microsomal aminopyrine N-demethylase activity by benzimidazole derivatives. Quantitative structure-activity relationships” (J Med Chem, 1982).

The nature of data set [1]: Partition coefficient (logP). Type of data set: physicochemical. The conditions noted are these: octanol/water.
For another data set, the target named is T1, Cytochrome P450 2B1 (Rattus norvegicus, UniProt P00176).
T1 sequence (P00176 whole entry): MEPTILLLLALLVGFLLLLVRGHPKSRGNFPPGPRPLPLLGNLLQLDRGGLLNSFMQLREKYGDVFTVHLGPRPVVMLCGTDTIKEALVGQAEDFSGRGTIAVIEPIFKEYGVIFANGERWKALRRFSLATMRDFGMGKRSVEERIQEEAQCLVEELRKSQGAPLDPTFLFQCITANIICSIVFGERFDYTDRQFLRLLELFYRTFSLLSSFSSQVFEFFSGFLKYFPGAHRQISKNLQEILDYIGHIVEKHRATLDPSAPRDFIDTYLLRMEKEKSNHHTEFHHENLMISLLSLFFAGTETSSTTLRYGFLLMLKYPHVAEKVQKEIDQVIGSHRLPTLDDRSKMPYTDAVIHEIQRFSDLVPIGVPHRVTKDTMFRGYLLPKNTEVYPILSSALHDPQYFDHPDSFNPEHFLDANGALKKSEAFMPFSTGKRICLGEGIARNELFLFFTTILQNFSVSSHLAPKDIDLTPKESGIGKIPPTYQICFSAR
Nature of the data set: Inhibitory potency to aminopyrine N-demethylase activity (P450) in hepatic microsomes from phenobarbitone-induced rats. It is filed as ADME, Liver. The conditions noted are these: read-out: pI50 (converted). In short, it runs like this: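 Microsomes (105000g pellet) from livers of male Wistar rats (100–150 g) given phenobarbitone ip on consecutive days. A 3.0 mL mix in 0.1 M K phosphate, pH 7.4, held aminopyrine 1.61 μmol, NADPH-generating system, semicarbazide and 5.6 mg protein, run 15 min. Formaldehyde was read by Nash/Hantzsch. Inhibitor went in DMSO or 0.07 M HCl, with solvent in controls. I50 came from seven concentrations.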

Structures are written as SMILES.

Regarding `c1ccc(-c2nc3ccccc3[nH]2)cc1`, the logP in data set [1] worked out at 2.87. For the same molecule, on Cytochrome P450 2B1, the IC50 was 55 µM.

In data set [1], `CCCCCc1nc2ccccc2[nH]1` showed a logP of 3.43.

In the case of `Cc1nc2cc(C)c(C)cc2[nH]1`, in data set [1], the logP was found to be 2.4.

On to `CCc1nc2cc(C)c(C)cc2[nH]1`, for which the logP in data set [1] stood at 2.9.

Regarding `Cc1ccc2[nH]cnc2c1`, the logP in data set [1] was 1.89.

For the molecule `CCCCCCCCCCCc1nc2ccccc2[nH]1`, the logP in data set [1] turned out to be 6.43.

Consider `O=[N+]([O-])c1ccc2[nH]cnc2c1`, for which the logP in data set [1] came out at 1.64.

For the molecule `O=[N+]([O-])c1cccc2[nH]cnc12`, the logP in data set [1] was 2.01.

`Cc1cccc(OCc2nc3ccccc3[nH]2)c1` had a logP in data set [1] of 3.14. Also, at Cytochrome P450 2B1, the IC50 was 28.8 µM.

In data set [1], `ClCc1nc2ccccc2[nH]1` yielded a logP of 1.15.

In the case of `c1ccc(CCCCc2nc3ccccc3[nH]2)cc1`, the log partition coefficient (logP) in data set [1] is 4.96. The IC50 on Cytochrome P450 2B1 was 15.1 µM.

`CCCCCCCCCCCCCc1nc2ccccc2[nH]1`: the logP in data set [1] is 7.43. Besides, the IC50 at Cytochrome P450 2B1 was 22.9 µM.

`OC(c1ccccc1)c1nc2ccccc2[nH]1` (stereo not given) came in with a logP in data set [1] of 1.47.

The molecule `CCc1nc2ccc(C)cc2[nH]1` yielded a logP in data set [1] of 2.44.

For the molecule `CCCCCCCc1nc2cc(C)c(C)cc2[nH]1`, the logP in data set [1] was found to be 5.4. For the same molecule, at Cytochrome P450 2B1, the IC50 is 44.7 µM.

In data set [1], `Brc1ccc(OCc2nc3ccccc3[nH]2)c(Br)c1` came in with a lipophilicity (logP) of 4.52. Besides, on Cytochrome P450 2B1, the IC50 was 11 µM.

Molecule `Brc1cccc(Br)c1OCc1nc2ccccc2[nH]1` yielded a logP in data set [1] of 4.42. For the same molecule, the IC50 at Cytochrome P450 2B1 was 11 µM.

As to `CCOc1ccc2[nH]c(C)nc2c1`, the logP in data set [1] is 1.93. For the same molecule, the IC50 on Cytochrome P450 2B1 was 56.2 µM.

In turn, `CCCc1nc2cc(C)c(C)cc2[nH]1` returned a logP in data set [1] of 3.4.

`c1ccc2c(Cc3nc4ccccc4[nH]3)cccc2c1` returned a logP in data set [1] of 4.8. In addition, the IC50 at Cytochrome P450 2B1 is 25.1 µM.

`CCCCCc1nc2cc(NC(C)=O)ccc2[nH]1` came in with a logP in data set [1] of 2.61.

`CCCCCCCCc1nc2ccccc2[nH]1`: in data set [1], the log partition coefficient (logP) is 4.93. Also, the IC50 at Cytochrome P450 2B1 is 28.8 µM.

In data set [1], `CCCCCCCc1nc2cc(C)ccc2[nH]1` yielded a logP of 4.94. The IC50 on Cytochrome P450 2B1 was 41.7 µM.

On to `O=C(c1ccccc1)c1ccc2[nH]cnc2c1`, for which the lipophilicity (logP) in data set [1] was 2.43. Moreover, the IC50 at Cytochrome P450 2B1 was 20 µM.

As to `c1ccc(OCCc2nc3ccccc3[nH]2)cc1`, in data set [1], the log partition coefficient (logP) was found to be 3.16. Further, on Cytochrome P450 2B1, the IC50 was 25.1 µM.

`CC(=O)Nc1ccc2nc(C)[nH]c2c1` had a logP in data set [1] of 0.61.

The molecule `c1ccc2[nH]c(C3CCCCC3)nc2c1` displayed a logP in data set [1] of 3.39. For the same molecule, the IC50 on Cytochrome P450 2B1 was 91.2 µM.

Consider `CCCCCCc1nc2ccccc2[nH]1`, for which, in data set [1], the logP was 3.93. Further, on Cytochrome P450 2B1, the IC50 is 32.4 µM.

`CCCCC(=O)Nc1ccc2nc(C)[nH]c2c1` gave a lipophilicity (logP) in data set [1] of 2.11.

Molecule `Fc1ccc2[nH]cnc2c1` displayed a lipophilicity (logP) in data set [1] of 2.03.

Turning to `Brc1ccc(OCc2nc3ccccc3[nH]2)cc1`, the logP in data set [1] was determined as 3.77. The IC50 at Cytochrome P450 2B1 is 21.9 µM.

Consider `Cc1ccc2nc(C)[nH]c2c1`, for which, in data set [1], the logP was 1.94.

Turning to `c1ccc(CCc2nc3ccccc3[nH]2)cc1`, the logP in data set [1] was determined as 3.96. Besides, the IC50 at Cytochrome P450 2B1 was 38.9 µM.

Turning to `Cc1nc2cc(Cl)cc(Cl)c2[nH]1`, the logP in data set [1] amounted to 3.31. Also, the IC50 on Cytochrome P450 2B1 is 100 µM.

Consider `CCOc1ccc2[nH]cnc2c1`, for which, in data set [1], the lipophilicity (logP) turned out to be 1.88. Further, at Cytochrome P450 2B1, the IC50 is 67.6 µM.

In turn, `CC(=O)Nc1cc(Cl)cc2[nH]c(C)nc12` had a logP in data set [1] of 1.27.

In data set [1], `Clc1cc(Cl)c2[nH]cnc2c1` displayed a logP of 3.26. The IC50 on Cytochrome P450 2B1 is 53.7 µM.

In turn, `Cc1cccc(Cc2nc3ccccc3[nH]2)c1C` came in with a lipophilicity (logP) in data set [1] of 5.23. The IC50 at Cytochrome P450 2B1 is 53.7 µM.

In data set [1], `CCc1ccc(OCc2nc3ccccc3[nH]2)cc1` had a logP of 3.59. Moreover, the IC50 at Cytochrome P450 2B1 is 67.6 µM.

`O=C(Nc1cc(Cl)cc2nc[nH]c12)c1ccccc1` registered a logP in data set [1] of 2.68. The IC50 on Cytochrome P450 2B1 is 26.9 µM.

In data set [1], `Clc1ccccc1OCc1nc2ccccc2[nH]1` yielded a logP of 3.33. In addition, the IC50 on Cytochrome P450 2B1 is 26.9 µM.

`CCCCc1nc2ccccc2[nH]1` registered a logP in data set [1] of 2.93.

For the molecule `CC(C)Cc1nc2ccccc2[nH]1`, the logP in data set [1] worked out at 2.91.

With `c1ccc2[nH]c(C3CC3)nc2c1`, the logP in data set [1] was 2.02.

In data set [1], `c1ccc(CCCc2nc3ccccc3[nH]2)cc1` had a logP of 4.46. For the same molecule, at Cytochrome P450 2B1, the IC50 is 19.1 µM.

`Cc1nc2c(C)c(C)ccc2[nH]1`: the logP in data set [1] is 2.36.

With `Cc1nc2cc(NC(=O)c3ccccc3)ccc2[nH]1`, in data set [1], the logP was found to be 3.19.

Turning to `Clc1cc2nc[nH]c2cc1Cl`, the logP in data set [1] amounted to 3.17. Further, the IC50 on Cytochrome P450 2B1 was 81.3 µM.

On to `NCc1nc2ccccc2[nH]1`, for which the logP in data set [1] is -0.06.

Regarding `Cc1nc2ccccc2[nH]1`, the logP in data set [1] stood at 1.43.

With `CCCCCCCc1nc2ccccc2[nH]1`, the lipophilicity (logP) in data set [1] stood at 4.43.

Molecule `CCCc1nc2ccccc2[nH]1` displayed a logP in data set [1] of 2.43.

On to `CCc1nc2ccccc2[nH]1`, for which the logP in data set [1] came out at 1.93.

In turn, `Cc1nc2c([N+](=O)[O-])cc(Cl)cc2[nH]1` had a logP in data set [1] of 3.06. Moreover, the IC50 on Cytochrome P450 2B1 is 100 µM.

With `CC(C)(C)c1nc2ccccc2[nH]1`, the logP in data set [1] was determined as 2.86.

Take `c1ccc2c(c1)c1c(c3ccccc32)=NCN=1`: the logP in data set [1] turned out to be 4.06. On Cytochrome P450 2B1, the IC50 was 30.2 µM.

`Cc1nc2ccc([N+](=O)[O-])cc2[nH]1` came in with a logP in data set [1] of 1.69.

Take `O=[N+]([O-])c1cc(Cl)cc2[nH]cnc12`: the logP in data set [1] was 3.01.

As for `Cc1cc(C)cc(OCc2nc3ccccc3[nH]2)c1`, the logP in data set [1] came to 3.5. Besides, the IC50 on Cytochrome P450 2B1 is 25.7 µM.

In data set [1], `CCCCc1nc2cc(C)c(C)cc2[nH]1` gave a logP of 3.9. Besides, the IC50 at Cytochrome P450 2B1 was 55 µM.

Molecule `Cc1cc(OCc2nc3ccccc3[nH]2)cc(C)c1Cl` yielded a logP in data set [1] of 4.43. The IC50 at Cytochrome P450 2B1 is 30.2 µM.

The molecule `Brc1ccccc1OCc1nc2ccccc2[nH]1` showed a logP in data set [1] of 3.51. Also, the IC50 on Cytochrome P450 2B1 is 12 µM.

On to `Clc1cccc(OCc2nc3ccccc3[nH]2)c1Cl`, for which the lipophilicity (logP) in data set [1] came out at 4.26. Further, the IC50 on Cytochrome P450 2B1 was 28.2 µM.

`Clc1cccc(Cc2nc3ccccc3[nH]2)c1`: the logP in data set [1] came out at 4.44. For the same molecule, the IC50 at Cytochrome P450 2B1 was 22.9 µM.

For the molecule `Cc1ccc(OCc2nc3ccccc3[nH]2)cc1`, the log partition coefficient (logP) in data set [1] turned out to be 3.12. Besides, the IC50 on Cytochrome P450 2B1 was 44.7 µM.

In data set [1], `Clc1ccc(OCc2nc3ccccc3[nH]2)cc1` had a logP of 3.59. Besides, the IC50 on Cytochrome P450 2B1 was 25.1 µM.

In data set [1], `Clc1ccc(Cc2nc3ccccc3[nH]2)c(Cl)c1` had a logP of 5.32. Besides, the IC50 at Cytochrome P450 2B1 is 15.1 µM.

The molecule `c1ccc2cc(Cc3nc4ccccc4[nH]3)ccc2c1` showed a logP in data set [1] of 4.79. The IC50 at Cytochrome P450 2B1 was 18.2 µM.

In data set [1], `CC(C)c1nc2ccccc2[nH]1` came in with a logP of 2.41.

As for `c1ccc2c3c(ccc2c1)=NCN=3`, the lipophilicity (logP) in data set [1] was 2.72. Further, the IC50 at Cytochrome P450 2B1 is 53.7 µM.

As for `Cc1ccc(OCc2nc3ccccc3[nH]2)cc1C`, the log partition coefficient (logP) in data set [1] is 3.4. Also, the IC50 at Cytochrome P450 2B1 is 25.7 µM.

Regarding `c1ccc(OCc2nc3ccccc3[nH]2)cc1`, in data set [1], the logP was determined as 2.66. For the same molecule, at Cytochrome P450 2B1, the IC50 is 69.2 µM.

Consider `Cc1cccc2[nH]cnc12`, for which the logP in data set [1] turned out to be 1.86.

Turning to `FC(F)(F)c1nc2ccccc2[nH]1`, in data set [1], the log partition coefficient (logP) was 2.39.

`Clc1ccc2[nH]cnc2c1` gave a lipophilicity (logP) in data set [1] of 2.38.

On to `Cc1nc2cc(Cl)c(Cl)cc2[nH]1`, for which the logP in data set [1] is 3.22. In addition, the IC50 on Cytochrome P450 2B1 was 81.3 µM.

`Cc1nc2cc(Cl)ccc2[nH]1` had a logP in data set [1] of 2.43.

In data set [1], `c1ccc(-c2nc3ccccc3[nH]2)nc1` gave a logP of 2.38. Besides, on Cytochrome P450 2B1, the IC50 was 64.6 µM.

In data set [1], `c1cncc(-c2nc3ccccc3[nH]2)c1` registered a logP of 1.7.

Take `c1ccc(Cc2nc3ccccc3[nH]2)cc1` [BENDAZOL]: the log partition coefficient (logP) in data set [1] was determined as 3.46. The IC50 at Cytochrome P450 2B1 is 91.2 µM.

In the case of `c1ccc2[nH]cnc2c1` [BENZIMIDAZOLE], the logP in data set [1] was 1.38.

One may read the logP as a log measure of how a compound divides between an organic and an aqueous phase.
